For orientation: inhibition means how much of the control response was suppressed. The term IC50 denotes the concentration needed to halve the response being measured.

Results on 3 molecules are retold here after ChEMBL document CHEMBL1155633, “New lignan glycosides with potent antiinflammatory effect, isolated from Justicia ciliata” (J Nat Prod, 2000).

Active and inactive are the calls of the source. No cut-off for these calls is given here.

A short description of assay [1]: Antiinflammatory activity against mouse […] cells assessed as inhibition of LPS-induced nitrite accumulation at 10 uM treated 1 hr before LPS challenge assessed after 24 hrs. It is filed as functional. The method in brief: (§1)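 RAW 264.7 macrophages were plated at 2×10^5 cells/well in DMEM with 5% FCS and adhered overnight. They were pretreated 1 h at 37 °C with compound or 0.5% DMSO vehicle, then stimulated with E. coli 0111:B4 LPS 1 μg/mL for 24 h. Medium nitrite was read by Griess reaction (10 min at RT, A550) against an NaNO₂ standard. Mean ± s.e.m., n=3; IC50 from concentration–response.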

Assay [2] can be described thus: Antiinflammatory activity against mouse […] cells assessed as inhibition of LPS-induced nitrite accumulation at 30 uM treated 1 hr before LPS challenge assessed after 24 hrs. It is filed as functional. The method in brief: as §1
The species named for the next assay is Mus musculus. The assay can be described thus: Antiinflammatory activity against mouse […] cells assessed as inhibition of LPS-induced TNFalpha generation treated 1 hr before LPS challenge assessed after 24 hrs. It is filed as functional, cell-based. In short, it runs like this:
(§2)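 TNF-α release assay. Cells were pretreated with compound at 37 °C for 1 h and then stimulated for 24 h. N9 microglia were in Iscove's medium with 2% heat-inactivated FCS at 8×10^4 cells/well and were stimulated with LPS 10 μg/mL. RAW 264.7 cells were in DMEM with 5% FCS at 2×10^5 cells/well and were stimulated with LPS 1 μg/mL. Medium was stored at -70 °C until assay.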

Assay [3] concerns N9. The assay is described as follows: Antiinflammatory activity against mouse N9 cells assessed as inhibition of LPS/IFN-gamma-induced nitrite accumulation at 30 uM treated 1 hr before LPS challenge assessed after 24 hrs.
Assay [4] can be described thus: Antiinflammatory activity against mouse […] cells assessed as inhibition of LPS-induced nitrite accumulation at 3 uM treated 1 hr before LPS challenge assessed after 24 hrs. It is filed as functional. In short, it runs like this:
as §1

Assay [5] in a line: Antiinflammatory activity against mouse […] cells assessed as inhibition of LPS-induced nitrite accumulation treated 1 hr before LPS challenge assessed after 24 hrs. It is filed as functional, cell-based. In short, it runs like this:
as §1

Assay [6] has as its system N9. The assay is described as follows: Antiinflammatory activity against mouse N9 cells assessed as inhibition of LPS/IFN-gamma-induced nitrite accumulation at 10 uM treated 1 hr before LPS challenge assessed after 24 hrs.
The test system of assay [7] is N9. The assay can be described thus: Antiinflammatory activity against mouse N9 cells assessed as inhibition of LPS/IFN-gamma-induced TNFalpha generation treated 1 hr before LPS challenge assessed after 24 hrs. It is filed as functional, cell-based. In short, it runs like this:
as §2

A short description of assay [8]: Antiinflammatory activity against mouse […] cells assessed as inhibition of LPS-induced nitrite accumulation at 1 mM treated 1 hr before LPS challenge assessed after 24 hrs. It is filed as functional. The method in brief:
(§3)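 RAW 264.7 cells in DMEM with 5% FCS seeded at 2×10^5 cells/well and allowed to adhere overnight. Pretreated 1 h at 37 °C with compound or 0.5% DMSO (final), then stimulated with 1 μg mL⁻¹ E. coli 0111:B4 LPS for 24 h. Medium nitrite measured by Griess reaction (absorbance 550 nm) using an NaNO₂ standard curve. Mean ± s.e.m., n=3.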

A short description of assay [9]: Antiinflammatory activity against mouse […] cells assessed as inhibition of LPS-induced nitrite accumulation at 0.1 mM treated 1 hr before LPS challenge assessed after 24 hrs. It is filed as functional. In short, it runs like this:
as §3

Assay [10] is described as follows: Antiinflammatory activity against mouse […] cells assessed as inhibition of LPS-induced nitrite accumulation at 0.3 mM treated 1 hr before LPS challenge assessed after 24 hrs. It is filed as functional. In short, it runs like this: as §3
The subject of assay [11] is N9. The assay is described as follows: Antiinflammatory activity against mouse N9 cells assessed as inhibition of LPS/IFN-gamma-induced nitrite accumulation treated 1 hr before LPS challenge assessed after 24 hrs.

For the molecule `COc1cc2c(O[C@@H]3OC[C@](O)(CO[C@@H]4OC[C@@H](O)[C@H](O)[C@H]4O)[C@H]3O[C@@H]3OC[C@H](O)[C@H](O[C@@H]4OC[C@](O)(CO)[C@H]4O)[C@H]3O)c3c(c(-c4ccc5c(c4)OCO5)c2cc1OC)C(=O)OC3` [CILIATOSIDE B], the figures for the inhibition at 10 µM (in [1]; in the assay with N9 [6]) were 20.5% and 42.8%, respectively. Further, the inhibition at 30 µM in [2] amounted to 12.4%; with N9 [3] it was 36.5%. The outcome in the assay listed under Mus musculus and in the assay on N9 [7] was inactive. In addition, the inhibition at 3 µM in assay [4] amounted to 20.7%. For the same molecule, the IC50 in assay [5] was determined as 29.4 µM.
For `COc1cc2c(O[C@@H]3OC[C@](O)(CO[C@@H]4OC[C@@H](O)[C@H](O)[C@H]4O)[C@H]3O[C@@H]3OC[C@H](O)[C@H](O)[C@H]3O)c3c(c(-c4ccc5c(c4)OCO5)c2cc1OC)C(=O)OC3` [CILIATOSIDE A], the inhibition at 10 µM in assay [1] came to 18.7%; in the assay with N9 [6], 46.7%. Besides, the inhibition at 30 µM in [2] was determined as 11.9%; in the assay with N9 [3], 37.9%. The result in the assay filed under Mus musculus and in the assay on N9 [7] was inactive. Moreover, in [4], the inhibition at 3 µM was found to be 22%. The IC50 in [5] was 27.1 µM.
As for `COC(=O)[C@@H](N)CCCNC(=N)N[N+](=O)[O-]` [L-NAME], in [8], the inhibition at 1000 µM came to 6.6%. Besides, the inhibition at 100 µM in [9] worked out at 16.8%. For the same molecule, the inhibition at 300 µM in assay [10] turned out to be 15.6%. Besides, the IC50 in assay [5] is 510 µM; in the assay on N9 [11], 630 µM.
